Test results published in ChEMBL document CHEMBL1130160 (J Med Chem, 1997).
Active and inactive are the calls of the source. The rule behind the calls is not given here.

Key:
[1] = test system: Rattus norvegicus; test: Dose required to reduce serum cholesterol by 50% relative to OVX controls was determined (in vivo); format: functional
How it was run: (§1)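 OVX Sprague–Dawley rats (75 days old), 5–6 per group, dosed once daily by oral gavage for 4 consecutive days, starting 14 days after ovariectomy. Vehicle was 20% β-hydroxycyclodextrin at 1 mL/kg, or 1.5% carboxymethylcellulose in some cases. Rats were fasted after the last dose and bled by cardiac puncture next morning.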

[2] = test system: Rattus norvegicus; test: Percent decrease in serum cholesterol relative to OVX control at 0.1 mg/kg in rats; format: functional; how it was run: as §1
[3] = test system: Rattus norvegicus; test: Percent decrease in serum cholesterol relative to OVX control at 1.0 mg/kg in rats; format: functional; how it was run: as §1
[4] = test system: Rattus norvegicus; test: Percent decrease in serum cholesterol relative to OVX control at 10 mg/kg in rat was determined (in vivo); format: functional; how it was run: as §1
[5] = test system: Rattus norvegicus; test: Minimum effective dose at which significant increase in uterine eosinophil peroxidase (EPO) activity in rat was determined (in vivo); format: functional; settings: read-out: MED
[6] = test system: Rattus norvegicus; test: Minimum effective dose at which significant increase in uterine weight/body weight in rat was determined (in vivo); format: functional; settings: read-out: MED
How it was run: (§2)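 In 75-day OVX Sprague–Dawley rats dosed orally for 4 days, beginning 2 weeks post-ovariectomy with 5–6 rats per group, whole uteri were weighed the morning after fasting. MED is the lowest dose giving a significant (p≤0.05) rise in uterine weight/body weight, expressed as % increase over OVX controls ±SE.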

[7] = test system: Rattus norvegicus; test: Eosinophil peroxidase activity expressed as Vmax was determined in rat (in vivo) Eosinophil peroxidase activity expressed as Vmax was determined in rat (in vivo); format: functional; parameters: unit not given here
[8] = test system: Rattus norvegicus; test: Minimum effective dose at which significant increase in uterine weight/body weight in rat was determined (in vivo); expressed as % increase relative to ovariectomized (OVX) controls; format: functional; how it was run: as §2
[9] = test system: Rattus norvegicus; test: Percent protection of bone mineral density in the distal femur of OVX rat at a dose of 0.01 mg/kg/day; format: functional
How it was run: (§3)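 OVX Sprague–Dawley rats (6-month old, or 75-day old in one case) were dosed orally each day for 35 days, starting 4 days after ovariectomy. Digitized X-rays of the right distal femoral metaphysis gave BMD. % protection = (test − OVX)/(sham − OVX) × 100, reported ±SE.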

[10] = test system: Rattus norvegicus; test: Percent protection of bone mineral density in the distal femur of OVX rat at a dose of 0.1 mg/kg/day; format: functional; how it was run: as §3
[11] = test system: Rattus norvegicus; test: Percent protection of bone mineral density in the distal femur of OVX rat at a dose of 1 mg/kg/day; format: functional; how it was run: as §3
[12] = molecular target: T1, Estrogen receptor (Homo sapiens, UniProt Q92731+P03372); settings: mcf7
[13] = molecular target: T1, Estrogen receptor; test: In vitro relative binding affinity by competition with [3H]17-beta-estradiol for estrogen receptor in MCF-7 cell lysate; Not active at the doses tested; format: cell-based
How it was run: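 Human MCF-7 cell lysate (0.5–1.0 mg/mL total protein) incubated 18 h at 4 °C with 0.5 nM [3H]17β-estradiol and serial dilutions of test compound. Unbound radioligand removed with dextran/charcoal and centrifugation; bound label in the supernatant counted by scintillation. RBA = IC50(17β-estradiol)/IC50(test compound) × 100.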

[14] = test system: MCF7; test: Inhibition of MCF-7 cell proliferation stimulated by 10e-[…] M 17-beta-estradiol; Not active at the doses tested; format: functional, cell-based, Homo sapiens
[15] = test system: Rattus norvegicus; test: Percent decrease in serum cholesterol relative to OVX control at 0.1 mg/kg in rat was determined (in vivo); format: functional; how it was run: as §1
[16] = test system: Rattus norvegicus; test: Percent decrease in serum cholesterol relative to OVX control at 1 mg/kg in rat; format: functional; how it was run: as §1
[17] = test system: Rattus norvegicus; test: Percent protection of bone mineral density in the distal femur of 75-days old OVX rat at a dose of 0.01 mg/kg/day; format: functional; how it was run: as §3
[18] = test system: Rattus norvegicus; test: Percent protection of bone mineral density in the distal femur of 75-days old OVX rat at a dose of 0.1 mg/kg/day; format: functional; how it was run: as §3
[19] = test system: Rattus norvegicus; test: Percent protection of bone mineral density in the distal femur of 75-days old OVX rat at a dose of 10 mg/kg/day; format: functional; how it was run: as §3
[20] = test system: Rattus norvegicus; test: Percent protection of bone mineral density in the distal femur of OVX rat at a dose of 10 mg/kg/day; format: functional; how it was run: as §3
[21] = test system: Rattus norvegicus; test: Percent decrease in serum cholesterol relative to OVX control at 10 mg/kg in rats; format: functional; how it was run: as §1
[22] = test system: Rattus norvegicus; test: Eosinophil peroxidase activity expressed as Vmax was determined in rat (in vivo); format: functional

Compound | ED50 [1] | Decrease [4] | minimal effective dose [5] | minimal effective dose [6] | Increase [8] | Protection [10] | Protection [11] | IC50 [12] | Decrease [15] | Decrease [16] | Protection [20] | other results
O=C(c1ccc(OCCN2CCCCC2)cc1)c1c(-c2ccc(O)c3ccccc23)sc2cc(O)ccc12 | 1.2 mg/kg | 59.9% | 0.1 mg/kg | 0.1 mg/kg | 59.6% | 42.3% | 82.5% | 2 nM | – | – | – | Decrease [2]: 31.6%; Decrease [3]: 54.7%; Eosinophil peroxidase activity (Vmax) [7]: 29.4; Protection [9]: 35.9%
O=C(O)c1ccc2c(C(=O)c3ccc(OCCN4CCCCC4)cc3)c(-c3ccc(O)cc3)sc2c1 | 9 mg/kg | 53.3% | > 10 mg/kg | 1 mg/kg | 40.8% | – | – | – | -16.4% | 12.5% | – | relative binding affinity (RBA) [13]: inactive; IC50 [14]: Not Active
Cl.O=C(c1ccc(OCCN2CCCCC2)cc1)c1c(-c2ccc(O)cc2)sc2ccccc12 | < 0.1 mg/kg | 67.4% | > 10 mg/kg | 0.1 mg/kg | 39.2% | – | 41.8% | 35 nM | 70.7% | 69.9% | – | Protection [17]: -1.3%; Protection [18]: -4%; Protection [19]: 26.7%
Cl.O=C(c1ccc(OCCN2CCCCC2)cc1)c1c(-c2ccc(Cl)cc2)sc2ccccc12 | – | – | – | – | – | – | – | – | – | – | – | IC50 [14]: Not Active
COC(=O)c1ccc2c(C(=O)c3ccc(OCCN4CCCCC4)cc3)c(-c3ccc(O)cc3)sc2c1.Cl | 2.8 mg/kg | 61% | > 10 mg/kg | 0.1 mg/kg | 37.5% | -10% | 17% | – | 13.8% | 42.8% | 43.9% | –
O=C(c1ccc(OCCN2CCCCC2)cc1)c1c(-c2ccc(O)cc2)sc2cc(O)ccc12 [RALOXIFENE] | 0.2 mg/kg | 74% | > 10 mg/kg | 0.1 mg/kg | 23.5% | 50% | 57.7% | – | 44.9% | 66.7% | 53.8% | Protection [9]: 9.6%
O=C(c1ccc(OCCN2CCCCC2)cc1)c1c(-c2ccc(O)c(F)c2)sc2cc(O)ccc12 | 0.4 mg/kg | 55.3% | > 10 mg/kg | 0.1 mg/kg | 34.3% | 34.1% | 68% | 0.3 nM | 45.9% | 59.2% | 69.8% | Protection [9]: 34.5%
O=C(c1ccc(OCCN2CCCCC2)cc1)c1c(-c2ccc(C(F)(F)F)cc2)sc2cc(O)ccc12 | 0.4 mg/kg | – | 5 mg/kg | 5 mg/kg | – | – | – | 1000 nM | – | – | – | Decrease [21]: 71.5%
O=C(c1ccc(OCCN2CCCCC2)cc1)c1c(-c2cccc(O)c2)sc2cc(O)ccc12 | 0.8 mg/kg | – | > 10 mg/kg | > 10 mg/kg | – | -30.9% | 79.7% | 3.2 nM | – | – | 44.2% | –
O=C(c1ccc(OCCN2CCCCC2)cc1)c1c(Cc2ccc(O)cc2)sc2cc(O)ccc12 | 4 mg/kg | – | > 10 mg/kg | 5 mg/kg | 36.9% | – | – | 5 nM | – | – | – | Decrease [2]: -17.6%; Decrease [3]: 41.7%; Decrease [21]: 54%
Cc1ccc2c(C(=O)c3ccc(OCCN4CCCCC4)cc3)c(-c3ccc(O)cc3)sc2c1.Cl | > 10 mg/kg | 21.6% | > 10 mg/kg | 1 mg/kg | 23.9% | – | – | 300 nM | 16.9% | 33.9% | – | relative binding affinity (RBA) [13]: inactive
CCc1ccc(-c2sc3cc(O)ccc3c2C(=O)c2ccc(OCCN3CCCCC3)cc2)cc1 | 4.3 mg/kg | 57.4% | 1 mg/kg | 10 mg/kg | 29.7% | – | – | 5 nM | 3.3% | 37.2% | – | Increase [22]: 39.9 Vmax
CC(C)c1ccc(-c2sc3cc(O)ccc3c2C(=O)c2ccc(OCCN3CCCCC3)cc2)cc1 | 3.6 mg/kg | 48.5% | 1 mg/kg | 0.1 mg/kg | 24.9% | – | – | 30 nM | -24.1% | 47.1% | – | Increase [22]: 33.3 Vmax
O=C(c1ccc(OCCN2CCCCC2)cc1)c1c2ccc(O)cc2sc1[C@H]1CC[C@H](O)CC1 | 1 mg/kg | 60.4% | > 10 mg/kg | 0.1 mg/kg | 46.7% | 17% | 61.3% | – | – | – | 67.4% | Decrease [2]: 48.7%; Decrease [3]: 41.1%
C[C@]12CC[C@@H]3c4ccc(O)cc4CC[C@H]3[C@@H]1CC[C@@H]2O [ESTRADIOL] | – | – | – | – | – | – | – | – | – | – | – | IC50 [14]: Not Active
